Measurements from ChEMBL document CHEMBL3596156, “Synthesis and bioevaluation of heterocyclic derivatives of Cleistanthin-A” (Bioorg Med Chem, 2015).
Activity calls are given as the source filed them. The calls are words filed in the database; no cut-off is given here.

Assays:
HCT-116 = assay: Cytotoxicity against human HCT116 cells assessed as inhibition of cell proliferation after 72 hrs by MTT assay; assay type: functional, cell-based; conditions: HCT-116, 72 h
Summary of the method: (§1)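 MTT antiproliferation screen across HCT-116, HepG2, A549 and HeLa tumour lines, with WRL-68 normal cells run in parallel.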

HeLa = assay: Cytotoxicity against human HeLa cells assessed as inhibition of cell proliferation after 72 hrs by MTT assay; assay type: functional, cell-based; summary of the method: as §1
WRL68 = assay: Cytotoxicity against human WRL68 cells assessed as inhibition of cell proliferation after 72 hrs by MTT assay; assay type: cell-based; conditions: WRL68, 72 h; summary of the method: as §1
A549 = assay: Cytotoxicity against human A549 cells assessed as inhibition of cell proliferation after 72 hrs by MTT assay; assay type: functional, cell-based; conditions: A549, 72 h; summary of the method: as §1
HepG2 [1] = assay: Cytotoxicity against human HepG2 cells assessed as inhibition of cell proliferation after 72 hrs by MTT assay; assay type: functional, cell-based; conditions: HepG2, 72 h; summary of the method: as §1
HepG2 [2] = assay: Inhibition of V-ATPase in human HepG2 cells assessed as decrease in lysosomal pH at 1 uM after 48 hrs by LysoTracker Red staining-based confocal microscopic analysis relative to control; assay type: cell-based
Summary of the method: (§2)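 HepG2 cells stained with LysoTracker Red (pH-sensitive dye), then loaded sequentially with the agent. Test concentrations were 0, 15, 30 or 60 nM; diphyllin was used at 1 µM as positive control. Cells were exposed for 48 h, and lysosomal acidity was judged by red fluorescence on confocal microscopy versus untreated cells.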

HepG2 [3] = assay: Inhibition of V-ATPase in human HepG2 cells assessed as release of phosphate at 15 to 60 nM after 48 hrs by colorimetric assay; assay type: cell-based
Summary of the method: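 HepG2 cells treated 48 h with 0, 15, 30 or 60 nM, diphyllin as positive control. V-ATPase activity then measured using a commercial V-ATPase activity assay kit.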

HepG2 [4] = assay: Cytotoxicity against human HepG2 cells assessed as inhibition of cell viability at 15 to 60 nM after 24 to 72 hrs by MTT assay; assay type: functional, cell-based
Summary of the method: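 HepG2 cells exposed to 0, 15, 30 or 60 nM for 24, 48 and 72 h; viability read by MTT.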

HepG2 [5] = assay: Inhibition of V-ATPase in human HepG2 cells assessed as release of phosphate at 60 nM after 48 hrs by colorimetric assay relative to control; values are per cent of control
HepG2 [6] = assay: Inhibition of V-ATPase in human HepG2 cells assessed as decrease in cytosolic pH at 15 to 60 nM after 24 to 48 hrs by BCECF-AM probe-based spectrofluorophotometric analysis; assay type: cell-based
HepG2 [7] = assay: Inhibition of V-ATPase in human HepG2 cells assessed as release of phosphate at 30 nM after 48 hrs by colorimetric assay relative to control; values are per cent of control
HepG2 [8] = assay: Inhibition of V-ATPase in human HepG2 cells assessed as decrease in lysosomal pH at 60 nM after 48 hrs by LysoTracker Red staining-based confocal microscopic analysis relative to control; assay type: cell-based; summary of the method: as §2

SMILES | IC50 (HCT-116) | IC50 (HeLa) | IC50 (WRL68) | IC50 (A549) | IC50 (HepG2 [1]) | inhibition (HepG2 [2]) | inhibition (HepG2 [3]) | inhibition (HepG2 [4]) | level, % of control (HepG2 [5]) | inhibition (HepG2 [6]) | level, % of control (HepG2 [7]) | inhibition (HepG2 [8])
COc1cc2c(O[C@@H]3OC[C@@H](OC)[C@H](OC)[C@H]3OCCCCCCCCN3CCN(CCO)CC3)c3c(c(-c4ccc5c(c4)OCO5)c2cc1OC)C(=O)OC3 | 0.027 µM | 0.055 µM | > 0.2 µM | 0.029 µM | 0.025 µM | – | – | – | – | – | – | –
COc1cc2c(O[C@@H]3OC[C@@H](OC)[C@H](OC)[C@H]3OCCCCCCCCN3CCC(O)CC3)c3c(c(-c4ccc5c(c4)OCO5)c2cc1OC)C(=O)OC3 | 0.012 µM | 0.1 µM | > 0.2 µM | 0.026 µM | > 0.2 µM | – | – | – | – | – | – | –
COc1cc2c(O[C@@H]3OC[C@@H](OC)[C@H](OC)[C@H]3OCCCCCCCCN3CCN(C)CC3)c3c(c(-c4ccc5c(c4)OCO5)c2cc1OC)C(=O)OC3 | 0.011 µM | 0.091 µM | > 0.2 µM | 0.025 µM | 0.039 µM | – | – | – | – | – | – | –
COc1cc2c(O[C@@H]3OC[C@@H](OC)[C@H](OC)[C@H]3OCCCCCCN3CCCCC3)c3c(c(-c4ccc5c(c4)OCO5)c2cc1OC)C(=O)OC3 | 0.023 µM | 0.036 µM | > 0.2 µM | 0.026 µM | 0.034 µM | – | – | – | – | – | – | –
COc1cc2c(O)c3c(c(-c4ccc5c(c4)OCO5)c2cc1OC)C(=O)OC3 | – | – | – | – | – | Active | Active | – | – | – | – | –
COc1cc2c(O[C@@H]3OC[C@@H](OC)[C@H](OC)[C@H]3OCCCCCCCN3CCC(O)CC3)c3c(c(-c4ccc5c(c4)OCO5)c2cc1OC)C(=O)OC3 | 0.073 µM | > 0.2 µM | > 0.2 µM | > 0.2 µM | > 0.2 µM | – | – | – | – | – | – | –
COc1cc2c(O[C@@H]3OC[C@@H](OC)[C@H](OC)[C@H]3OCCCCCCCN3CCN(CCO)CC3)c3c(c(-c4ccc5c(c4)OCO5)c2cc1OC)C(=O)OC3 | 0.029 µM | > 0.2 µM | > 0.2 µM | > 0.2 µM | > 0.2 µM | – | – | – | – | – | – | –
COc1cc2c(O[C@@H]3OC[C@@H](OC)[C@H](OC)[C@H]3O)c3c(c(-c4ccc5c(c4)OCO5)c2cc1OC)C(=O)OC3 [CLEISTANTHIN] | 0.001 µM | 0.019 µM | > 0.2 µM | 0.004 µM | 0.008 µM | – | – | – | – | – | – | –
COc1cc2c(O[C@@H]3OC[C@@H](OC)[C@H](OC)[C@H]3OCCCCCCCCN3CCCCC3)c3c(c(-c4ccc5c(c4)OCO5)c2cc1OC)C(=O)OC3 | 0.015 µM | > 0.2 µM | > 0.2 µM | > 0.2 µM | 0.052 µM | – | – | – | – | – | – | –
COc1cc2c(O[C@@H]3OC[C@@H](OC)[C@H](OC)[C@H]3OCCCCCCCN3CCN(C)CC3)c3c(c(-c4ccc5c(c4)OCO5)c2cc1OC)C(=O)OC3 | 0.027 µM | 0.051 µM | > 0.2 µM | 0.023 µM | 0.041 µM | – | – | – | – | – | – | –
COc1cc2c(O[C@@H]3OC[C@@H](OC)[C@H](OC)[C@H]3OCCCCCCN3CCOCC3)c3c(c(-c4ccc5c(c4)OCO5)c2cc1OC)C(=O)OC3 | 0.021 µM | 0.02 µM | > 0.2 µM | 0.026 µM | 0.03 µM | – | – | Active | 56% | Active | 62% | Active
COc1cc2c(O[C@@H]3OC[C@@H](OC)[C@H](OC)[C@H]3OCCCCCCN3CCN(CCO)CC3)c3c(c(-c4ccc5c(c4)OCO5)c2cc1OC)C(=O)OC3 | 0.023 µM | 0.025 µM | > 0.2 µM | 0.019 µM | 0.033 µM | – | – | – | – | – | – | –
COc1cc2c(O[C@@H]3OC[C@@H](OC)[C@H](OC)[C@H]3OCCCCCCN3CCC(O)CC3)c3c(c(-c4ccc5c(c4)OCO5)c2cc1OC)C(=O)OC3 | 0.022 µM | 0.032 µM | > 0.2 µM | 0.023 µM | 0.03 µM | – | – | – | – | – | – | –
COc1cc2c(O[C@@H]3OC[C@@H](OC)[C@H](OC)[C@H]3OCCCCCCCN3CCOCC3)c3c(c(-c4ccc5c(c4)OCO5)c2cc1OC)C(=O)OC3 | 0.028 µM | 0.028 µM | > 0.2 µM | 0.023 µM | 0.043 µM | – | – | – | – | – | – | –
COc1cc2c(O[C@@H]3OC[C@@H](OC)[C@H](OC)[C@H]3OCCCCCCN3CCN(C)CC3)c3c(c(-c4ccc5c(c4)OCO5)c2cc1OC)C(=O)OC3 | 0.032 µM | 0.032 µM | > 0.2 µM | 0.036 µM | 0.039 µM | – | – | – | – | – | – | –
COc1cc2c(O[C@@H]3OC[C@@H](OC)[C@H](OC)[C@H]3OCCCCCCCCN3CCOCC3)c3c(c(-c4ccc5c(c4)OCO5)c2cc1OC)C(=O)OC3 | 0.025 µM | 0.045 µM | > 0.2 µM | 0.026 µM | 0.026 µM | – | – | – | – | – | – | –
